PTK2B oligo ant – antagonists of Pyk2 self-association, primary screen, Q293 cells, FERM NanoBiT luminescence, HTS; actives 0.83% (n = 99,000); active compounds read low; z-score (the deposit names both 25 µM and 10 µM); AID 1347419, 2020;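 active = Z-score of -3 or lower, scaled per plate to the spread of control and sample wells; inactive = z-score above -3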;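 note: negative z-score means lost luminescence so less FERM oligomerization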
Target sequence (Q14289 whole entry, looked up): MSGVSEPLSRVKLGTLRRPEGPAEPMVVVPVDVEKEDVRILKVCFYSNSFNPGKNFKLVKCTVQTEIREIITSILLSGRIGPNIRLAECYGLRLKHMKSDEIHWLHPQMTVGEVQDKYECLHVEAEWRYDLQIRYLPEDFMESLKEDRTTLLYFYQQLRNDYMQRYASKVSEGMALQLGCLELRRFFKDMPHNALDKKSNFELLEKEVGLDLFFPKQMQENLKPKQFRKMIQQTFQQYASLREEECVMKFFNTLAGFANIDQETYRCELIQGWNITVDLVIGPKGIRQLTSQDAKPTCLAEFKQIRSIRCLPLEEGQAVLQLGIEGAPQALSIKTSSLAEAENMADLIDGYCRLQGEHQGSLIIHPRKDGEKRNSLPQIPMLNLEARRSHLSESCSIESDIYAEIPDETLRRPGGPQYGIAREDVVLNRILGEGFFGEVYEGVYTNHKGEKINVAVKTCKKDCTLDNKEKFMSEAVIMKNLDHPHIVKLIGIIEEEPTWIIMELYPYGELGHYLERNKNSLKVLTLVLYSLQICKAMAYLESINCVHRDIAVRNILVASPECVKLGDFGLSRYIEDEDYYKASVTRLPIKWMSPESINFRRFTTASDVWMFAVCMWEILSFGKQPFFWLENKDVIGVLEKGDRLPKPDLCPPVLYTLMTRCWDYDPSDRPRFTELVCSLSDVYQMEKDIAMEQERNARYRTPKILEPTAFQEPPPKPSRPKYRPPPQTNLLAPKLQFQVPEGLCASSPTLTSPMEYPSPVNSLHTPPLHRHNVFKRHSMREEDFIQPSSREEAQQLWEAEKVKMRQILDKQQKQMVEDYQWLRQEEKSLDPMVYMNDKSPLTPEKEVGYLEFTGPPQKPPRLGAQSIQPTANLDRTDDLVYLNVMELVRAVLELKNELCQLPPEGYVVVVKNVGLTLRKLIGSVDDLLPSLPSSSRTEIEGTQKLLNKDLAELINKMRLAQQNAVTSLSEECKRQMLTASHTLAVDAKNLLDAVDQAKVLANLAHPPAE
E coli WT exp – growth inhibitors of wild-type E. coli, primary screen, strain BW25113, expanded library, OD600; growth inhibition, % at 100 µM; actives 0.15% (n = 98,000); OD600 absorbance;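 active = growth inhibition above about 50% at one test dose, limit read from the data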;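 note: growth measured after 20 h incubation at 37 °C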
Candida biofilm – clotrimazole potentiators killing Candida biofilms, primary screen, with clotrimazole, Alamar Blue. C. albicans biofilm + clotrimazole. inhibition, % at 6 µM. actives 0.14% (n = 85,000). AID 834, 2007;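 active = inhibition above 20%; inactive = inhibition below 20%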;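 note: preformed 24 hr biofilms exposed to compound for 48 hr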
PostGolgi yeast – phenotypic screen on post-Golgi transport, primary screen; AID 739, 2007; actives 0.9% (n = 98,000); inhibition, % at 10 µM; post-Golgi transport phenotypic cell assay;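 note: yeast cells grown in 1536-well plates; yeast grown about 18 h at 30C before absorbance read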
PostGolgi ctrl – growth inhibition of yeast control strain, primary screen, counter-screen for post-Golgi transport modulator project; AID 738, 2007; inhibition, % at 10 µM; actives 5% (n = 98,000); efflux-deficient yeast background strain, growth absorbance A615, 16 h
tolC growth inh – growth inhibitors of E. coli tolC mutant, primary screen, strain BW25113 ΔtolC::kan, 384-well. OD615. growth inhibition, % at 10 µM (by protocol). actives 2.2% (n = 65,000);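 active = growth inhibition at or above a cutoff equal to the mean over every tested compound plus 3 SD, cut at about 60% in these data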;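 note: growth measured after 20 h incubation at 37 °C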
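Assay system: tolC-deleted E. coli BW25113. Medium: kanamycin-containing LB broth (50 µg/mL). Dosing: 10 µM final, single dose. Timing: bacterial growth with compound for 20 h at 37 °C. Detection: A615 absorbance measurement. Read-out basis: growth inhibition in percent.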
Hits are given with their value; 0 = inactive; - = no result shown. Compounds with a hit are over-represented: about 6.5% of the library has one in this group of screens. Cut-off read from the data, not from the text of the source, unless noted: active = inhibition above about 30%; inactive = the rest.

SMILES | PTK2B oligo ant | E coli WT exp | Candida biofilm | PostGolgi yeast | PostGolgi ctrl | tolC growth inh
COc1cccc(-c2nn3c(-c4cccc(C)c4)nnc3s2)c1 | 0 | 0 | 0 | 0 | 43.5 | 0
COc1ccccc1-c1cc(C(F)(F)F)nc(N2CCOCC2)n1 | 0 | 0 | 0 | 0 | 0 | 62
c1coc(CNc2c3c(nc4ncnn24)CCCC3)c1 | 0 | 0 | 0 | 0 | 0 | 0
O/N=C/c1cn(-c2ccccc2)nc1-c1ccc2c(c1)OCCO2 | 0 | 0 | 0 | 0 | 31 | -
CN(C)c1oc(-c2ccccc2Cl)nc1S(=O)(=O)c1ccccc1 | - | 0 | 0 | 0 | 32 | 0
COc1ccc(-c2nc(-c3cccs3)c(-c3cccs3)[nH]2)cc1O | 0 | 0 | 0 | 0 | 31 | 97
O=C(c1ccc2c3c(cccc13)C(=O)N(O)C2=O)N1CCCCC1 | 0 | 0 | 0 | 0 | 0 | 0
O=[N+]([O-])c1cccc(-c2nnn(C34CC5CC(CC(C5)C3)C4)n2)c1 | 0 | 0 | - | 0 | 0 | -
C=CCn1c(COc2cccc3ccc(C)nc23)nnc1SCC(=O)OC | 0 | 0 | 0 | 30 | 0 | 0
CCOC(=O)c1ccc(Oc2nc(N(C)C)nc(N(C)C)n2)cc1 | 0 | 0 | 0 | 0 | 0 | -
COc1cc(Cl)c(C)cc1NC(=O)CSc1nnc(-c2ccccn2)n1Cc1ccco1 | 0 | 0 | 0 | 0 | 40 | 0
O=[N+]([O-])c1ccc(N/N=C/c2c[nH]c3ccccc23)c(S(=O)(=O)Nc2ccc(Cl)cc2)c1 | 0 | 0 | - | 86 | 0 | -
Cc1sc(NC(=O)C2CCCCC2C(=O)O)c(C(N)=O)c1-c1ccc(C(C)(C)C)cc1 (stereo not drawn) | 0 | 0 | - | 0 | 30.5 | -
CC1CCCC(C)N1C(=O)Cn1cc(/C=C2/C(=O)Nc3ccccc32)c2ccccc21 (stereo not drawn) | 0 | 0 | 0 | 0 | 82 | -
COc1ccc(/C=N/NC(=O)c2ccoc2C)cc1COc1c(C)cccc1C | 0 | 0 | - | 0 | 54 | -
Cc1c(C#N)c(N=CN(C)C)c(C(=O)c2ccc(Br)cc2)n1-c1ccccc1 | 0 | 0 | 0 | 0 | 0 | -
COc1ccc(C2/C(=C(\O)c3ccc4c(c3)OCCO4)C(=O)C(=O)N2CCCN(C)C)c(OC)c1 (stereo not drawn) | 0 | - | 0 | - | - | 0
Cc1n[nH]c(C)c1N1C(=O)c2cccc3c(Br)ccc(c23)C1=O | 0 | - | 0 | - | - | -
COc1ccc(S(=O)(=O)Nc2ccc(N(C)C(C)=O)cc2)cc1 | 0 | 0 | 42.2 | 0 | 0 | -
CC1=C(C(=O)Nc2cc(-c3cccc(F)c3)[nH]n2)C2(CCCCC2)OC1=O | - | 0 | 0 | 0 | 32 | 0
Cc1ccc(Cc2c(C)nc3c(C(=O)O)cnn3c2C)cc1 | - | - | 0 | - | - | 0
CN1CCN(C(=O)Nc2cccc3ccccc23)CC1 | 0 | 0 | 0 | 0 | 0 | 0
O=C(Nc1cccc2ccccc12)c1nn(C23CC4CC(CC(C4)C2)C3)cc1[N+](=O)[O-] | 0 | 0 | - | 47 | 85 | -
O=C(CCC1N=C2c3ccccc3N=C(SCc3cccc(Cl)c3)N2C1=O)NCc1ccco1 (stereo not drawn) | 0 | 0 | 0 | 0 | 0 | 0
Cc1sc(NC(=O)C2CCCCC2C(=O)O)c(C(N)=O)c1-c1ccccc1 (stereo not drawn) | 0 | 0 | - | 0 | 0 | -
SMILES | PTK2B oligo ant | E coli WT exp | Candida biofilm | PostGolgi yeast | PostGolgi ctrl | tolC growth inh
COc1cc(NC(=O)CC2NCCNC2=O)cc(OC)c1 (stereo not drawn) | 0 | 0 | - | 0 | 0 | -
C(=N\Nc1nc2ccccc2s1)/c1cccs1 | 0 | 0 | - | 0 | 31 | -
COc1ccc(-c2cc(-c3ccccc3O)[nH]n2)cc1OC | 0 | 0 | 0 | 0 | 0 | 0
CCOC(=O)c1sc(NC(=O)c2cc(-c3ccccc3C)nc3ccccc23)c(C#N)c1C | -3.7 | 0 | - | 0 | 0 | -
CCc1ccc(OCc2nc(-c3ccccn3)no2)c(Br)c1 | 0 | 0 | 0 | 0 | 0 | 0
CN1CCc2c(C#N)c(N3CCCCC3)nc(NCc3ccccc3)c2C1 | 0 | 0 | 0 | 0 | 48 | 0
CSc1nc2c(c(C(F)(F)F)n1)CC(C)CC2 (stereo not drawn) | 0 | 0 | 0 | 0 | 0 | -
CN(C)S(=O)(=O)N1CCN(CC(O)COc2ccc3cc(Br)ccc3c2)CC1 (stereo not drawn) | 0 | 0 | 0 | 0 | 41 | 0
Cc1ccccc1CSc1nnc(-c2cccs2)n1Cc1ccco1 | 0 | 0 | 0 | 0 | 0 | -
